The source of these data is ChEMBL document CHEMBL3739289, “Discovery, synthesis and structure-activity analysis of symmetrical 2,7-disubstituted fluorenones as urea transporter inhibitors” (Medchemcomm, 2015).

pIC50: −log10 of the molar value. The source made the active and inactive calls. No cut-off for these calls is given here.

For one data set, the target named is T1, Urea transporter 1 (Rattus norvegicus, UniProt P97689).
T1 sequence (P97689 whole entry): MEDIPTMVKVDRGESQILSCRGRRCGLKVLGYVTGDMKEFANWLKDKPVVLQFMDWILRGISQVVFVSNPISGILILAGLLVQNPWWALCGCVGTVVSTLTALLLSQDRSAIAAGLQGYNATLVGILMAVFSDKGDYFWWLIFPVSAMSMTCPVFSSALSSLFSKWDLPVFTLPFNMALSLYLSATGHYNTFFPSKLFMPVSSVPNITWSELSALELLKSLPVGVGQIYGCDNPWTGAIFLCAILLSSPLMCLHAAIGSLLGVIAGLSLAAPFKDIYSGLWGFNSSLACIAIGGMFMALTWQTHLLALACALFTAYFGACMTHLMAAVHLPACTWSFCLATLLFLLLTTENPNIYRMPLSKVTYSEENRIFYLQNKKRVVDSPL
Kind of data set: Inhibition of UT-B in rat whole blood after 15 mins by RBC lysis assay. Format: tissue-based. In outline: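 Whole rat blood diluted to ~1.5% hematocrit in PBS with 1.25 M acetamide. Erythrocytes exposed to compound for 15 min, then rapidly mixed with PBS. Lysis read as absorbance at 710 nm; % inhibition calculated relative to negative and positive controls.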

Another data set deals with T2, Urea transporter 2 (Rattus norvegicus, UniProt Q62668).
T2 sequence (Q62668 whole entry): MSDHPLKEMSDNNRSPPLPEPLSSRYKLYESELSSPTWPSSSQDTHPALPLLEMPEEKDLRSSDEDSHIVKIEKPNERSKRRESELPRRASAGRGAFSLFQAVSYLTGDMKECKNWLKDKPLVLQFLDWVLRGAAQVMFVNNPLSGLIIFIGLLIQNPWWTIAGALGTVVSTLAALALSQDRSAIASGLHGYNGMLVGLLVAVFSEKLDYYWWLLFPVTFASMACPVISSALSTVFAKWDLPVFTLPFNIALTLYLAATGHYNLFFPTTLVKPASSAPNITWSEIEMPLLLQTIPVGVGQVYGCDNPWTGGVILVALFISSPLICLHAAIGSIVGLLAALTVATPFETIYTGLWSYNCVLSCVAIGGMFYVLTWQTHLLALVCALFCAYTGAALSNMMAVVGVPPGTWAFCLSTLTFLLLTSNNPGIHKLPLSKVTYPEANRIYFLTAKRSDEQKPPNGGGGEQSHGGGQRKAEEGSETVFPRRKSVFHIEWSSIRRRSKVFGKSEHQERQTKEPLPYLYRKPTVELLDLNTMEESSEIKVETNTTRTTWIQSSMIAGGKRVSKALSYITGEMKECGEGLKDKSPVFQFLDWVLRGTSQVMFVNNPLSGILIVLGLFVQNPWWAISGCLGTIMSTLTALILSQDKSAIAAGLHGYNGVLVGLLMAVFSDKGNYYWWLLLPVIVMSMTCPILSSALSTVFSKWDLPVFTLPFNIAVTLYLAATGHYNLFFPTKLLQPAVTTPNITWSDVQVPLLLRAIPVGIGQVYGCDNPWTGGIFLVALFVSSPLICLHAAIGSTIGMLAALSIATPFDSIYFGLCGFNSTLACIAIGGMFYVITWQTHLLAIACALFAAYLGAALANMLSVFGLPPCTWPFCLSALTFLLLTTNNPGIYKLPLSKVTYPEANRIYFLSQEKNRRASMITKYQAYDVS
Kind of data set: Inhibition of rat UT-A1 expressed in MDCK-UT-A1-AQP1-YFP cells after 15 mins by fluorescence assay. The format is cell-based.

Data set [1] is described as follows: Drug metabolism in rat liver microsomes assessed as cytochrome P450 monooxygenase-mediated oxidation by LC/MS analysis. The format is ADME. The method, boiled down:
(§1)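 Compounds incubated with rat liver microsomes plus NADPH for up to 60 min. Parent loss and metabolite appearance followed by LC/MS.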

The nature of data set [2]: Metabolic stability in rat liver microsomes assessed as compound remaining after 15 mins by RP-HPLC analysis in presence of NADPH. Format: ADME. The following applies: read-out: Stability. The method, boiled down: as §1
In general terms: Liver microsomes are vesicles of endoplasmic reticulum, rich in cytochrome P450 enzymes.

The target in data set [3] is T3, Urea transporter 2 (Rattus norvegicus) (UniProt Q62668).
T3 sequence (whole entry): T2 sequence (Q62668 whole entry)
Kind of data set: Inhibition of rat UT-A1 expressed in MDCK-UT-A1-AQP1-YFP cells after 40 secs by fluorescence assay. The format is cell-based.

The target of data set [4] is T3, Urea transporter 2 (Rattus norvegicus). Kind of data set: Non competitive inhibition of rat UT-A1 expressed in MDCK-UT-A1-AQP1-YFP cells at IC50 after 15 mins by fluorescence assay in presence of urea. The format is cell-based.
Another data set deals with Liver microsome. Kind of data set: Drug metabolism in rat liver microsomes assessed as [M+ H-16] formation by LC/MS analysis. The format is ADME. The following applies: TDE = time-dependent effect. In outline: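 Rat liver microsomes incubated with compound in presence of NADPH; disappearance of parent and appearance of metabolite followed by LC/MS over 60 min.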
The target of data set [5] is T3, Urea transporter 2 (Rattus norvegicus). Kind of data set: Reversible inhibition of rat UT-A1 expressed in MDCK-UT-A1-AQP1-YFP cells at IC50 measured 15 mins post compound washout by fluorescence assay. Format: cell-based.
The nature of data set [6]: Drug level in 1M NaOH treated with compound-18 assessed as compound formation. The format is physicochemical.

In general, pIC50 refers to the negative decadic logarithm of the IC50, by convention in mol/L. For `O=C1c2cc(N3CCCS3(=O)=O)ccc2-c2ccc(N3CCCS3(=O)=O)cc21`, the pIC50 at Urea transporter 1 and on Urea transporter 2 was less than 4.30 each time.
With `O=C(O)/C=C\C(=O)Nc1ccc2c(c1)C(=O)c1cc(NC(=O)/C=C\C(=O)O)ccc1-2`, the pIC50 at Urea transporter 1 is less than 4.30; at Urea transporter 2, 4.52.
Taken in the same sequence, the figures for `NC(=O)Nc1ccc2c(c1)C(=O)c1cc(NC(N)=O)ccc1-2` were 5.92 and 5.70.
As to `CC(=O)Nc1ccc2c(c1)C(=NO)c1cc(NC(C)=O)ccc1-2`, in data set [1], the Drug metabolism entry was “metabolite_notdetected”. In addition, the negative-log IC50 (pIC50) on Urea transporter 1 was 4.60; against Urea transporter 2, 4.92. Also, in [2], the remaining at 0.25 h is greater than 80%.
As to `CC(C)C(=O)Nc1ccc2c(c1)C(=O)c1cc(NC(=O)C(C)C)ccc1-2`, the pIC50 was 4.30 against Urea transporter 1 and 4.74 at Urea transporter 2.
On to `CS(=O)(=O)Nc1cccc(C(=O)c2cccc(NS(C)(=O)=O)c2)c1`, for which the pIC50 at Urea transporter 1 is 4.52; against Urea transporter 2, less than 4.30.
Taken in the same sequence, the figures for `O=C(COCc1ccccc1)Nc1ccc2c(c1)C(=O)c1cc(NC(=O)COCc3ccccc3)ccc1-2` were less than 4.30 and less than 4.30.
Take `Nc1cccc(C(=O)c2cccc(N)c2)c1`: the pIC50 on Urea transporter 1 and against Urea transporter 2 was less than 4.30 each time.
As to `CCC(=O)Nc1ccc2c(c1)C(=O)c1cc(NC(=O)CC)ccc1-2`, the pIC50 is 5.30 against Urea transporter 1 and 4.82 against Urea transporter 2.
As to `CC(=O)Nc1ccc2c(c1)C(=O)c1cc(NC(C)=O)ccc1-2`, the Drug metabolism entry in [1] is given as “metabolite_notdetected”; in the data set with Liver microsome it was “tde”. Further, the inhibition entry in [3], in data set [4] and in [5] was “Active” throughout. Besides, the negative logarithm of the IC50 (pIC50) was 5.82 against Urea transporter 1 and 6.00 on Urea transporter 2. Also, the remaining at 0.25 h in data set [2] stood at 60%.
With `CC(=O)Nc1ccc2c(c1)S(=O)(=O)c1cc(NC(C)=O)ccc1-2`, the Drug metabolism entry in [1] is reported as “metabolite_notdetected”. In addition, the negative logarithm of the IC50 (pIC50) against Urea transporter 1 was 5.70; against Urea transporter 2 it was 4.82. In addition, the remaining at 0.25 h in data set [2] was greater than 80%.
`CC(=O)Nc1cccc(C(=O)c2cccc(NC(C)=O)c2)c1`: in data set [1], the Drug metabolism entry was “metabolite_notdetected”. Also, the negative-log IC50 (pIC50) was 4.70 against Urea transporter 1 and 4.74 at Urea transporter 2. Moreover, the remaining at 0.25 h in data set [2] is greater than 80%.
For the compound `O=C(CBr)Nc1ccc2c(c1)C(=O)c1cc(NC(=O)CBr)ccc1-2`, the results for the negative logarithm of the IC50 (pIC50) against Urea transporter 1 and against Urea transporter 2 were 5.00 and 4.52, respectively.
Regarding `Nc1ccc2c(c1)C(=O)c1cc(N)ccc1-2`, the pIC50 on Urea transporter 1 and at Urea transporter 2 was less than 4.30 in each case.
For the compound `CC(=O)Nc1ccc2c(c1)C(O)c1cc(NC(C)=O)ccc1-2`, the results for the pIC50 against Urea transporter 1 and on Urea transporter 2 were 4.70 and less than 4.30, respectively.
Take `[N-]=[N+]=NCC(=O)Nc1ccc2c(c1)C(=O)c1cc(NC(=O)CN=[N+]=[N-])ccc1-2`: the pIC50 at Urea transporter 1 is 4.52; on Urea transporter 2, 4.70.
Consider `O=C1c2cc([N+](=O)[O-])ccc2-c2ccc([N+](=O)[O-])cc21`, for which the negative logarithm of the IC50 (pIC50) against Urea transporter 1 and against Urea transporter 2 was less than 4.30 throughout.
As for `O=C(CO)Nc1ccc2c(c1)C(=O)c1cc(NC(=O)CO)ccc1-2`, the pIC50 was 4.60 at Urea transporter 1 and 4.70 against Urea transporter 2.
As for `O=C1c2cc(NC(=O)C(F)(F)F)ccc2-c2ccc(NC(=O)C(F)(F)F)cc21`, the results for the pIC50 against Urea transporter 1 and on Urea transporter 2 were 5.12 and 5.00, respectively.
Taken in the same sequence, the figures for `O=C(COCc1ccccc1)Nc1cccc(C(=O)c2cccc(NC(=O)COCc3ccccc3)c2)c1` were less than 4.30 and less than 4.30.
Taken in the same sequence, the figures for `COCCOCC(=O)Nc1ccc2c(c1)C(=O)c1cc(NC(=O)COCCOC)ccc1-2` were 4.30 and less than 4.30.
Regarding `CC(=O)/N=C1\C=CC2=c3ccc(NC(C)=O)cc3=CC2=C1`, in data set [6], the Drug metabolism entry was “metabolite_detected”.
As to `CS(=O)(=O)Nc1ccc2c(c1)C(=O)c1cc(NS(C)(=O)=O)ccc1-2`, the negative logarithm of the IC50 (pIC50) was 5.60 against Urea transporter 1 and 5.82 on Urea transporter 2.
Regarding `CCCC(=O)Nc1ccc2c(c1)C(=O)c1cc(NC(=O)CCC)ccc1-2`, the negative-log IC50 (pIC50) on Urea transporter 1 and at Urea transporter 2 was less than 4.30 in each case.
